Results from ChEMBL document CHEMBL4842325, “Lanosterol 14α-demethylase (CYP51)/histone deacetylase (HDAC) dual inhibitors for treatment of Candida tropicalis and Cryptococcus neoformans infections” (Eur J Med Chem, 2021).
≈ marks a conversion by molar mass, not a printed value. Calls of active or inactive are those of the source. No cut-off for these calls is given here.

Tests used:
Candida tropicalis [1] = test: microbe, parasite or virus in culture; type: functional; conditions: 5008, time 48 hrs
Cryptococcus neoformans [2] = test: microbe, parasite or virus in culture; type: functional; conditions: H99, time 72 hrs
Candida albicans [3] = test: microbe, parasite or virus in culture; type: functional; conditions: 7781
Candida albicans [4] = test: microbe, parasite or virus in culture; type: functional; conditions: 4108
Candida albicans [5] = test: Antifungal activity against fluconazole-sensitive Candida albicans 9770 assessed as inhibition of fungal growth; type: functional
Candida tropicalis [6] = test: Antifungal activity against fluconazole-resistant Candida tropicalis 5008 assessed as inhibition of cell proliferation at 8 ug/ml measured for 48 hrs by time growth curve assay; type: functional, organism-based; conditions: dose 8.0 µg/ml
Outline: (§1)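 Exponential-phase cells from YEPD resuspended in 3 mL fresh RPMI 1640 at 1 × 10⁵ cells/mL (C. tropicalis 5008) or 1 × 10⁶ cells/mL (C. neoformans H99). Compound at several concentrations; cultures shaken at 240 rpm, 30 °C. Growth read as OD₆₃₀ at 0, 6, 12, 24, 36 and 48 h. Done in triplicate.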

Candida tropicalis [7] = test: Inhibition of biofilm formation in Candida tropicalis 5008 at 64 ug/ml incubated for 24 hrs by XTT reduction assay; type: functional
Outline: (§2)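 C. tropicalis 5008 or C. neoformans H99 from exponential YEPD culture diluted in RPMI 1640 to 1 × 10⁶ CFU/mL. Adhesion at 37 °C for 1.5 h. Results given as percent inhibition versus untreated wells. Three independent experiments, mean ± SD, t-test.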

Cryptococcus neoformans [8] = test: Inhibition of biofilm formation in Cryptococcus neoformans H99 at 64 ug/ml incubated for 24 hrs by XTT reduction assay; type: functional
Outline: as §2

Cryptococcus neoformans [9] = test: Inhibition of capsule formation in Cryptococcus neoformans H99 assessed as reduction in capsule size at 40 to 50 ug/ml incubated for 24 hrs by laser scanning confocal microscopic analysis; type: functional; conditions: dose 40-50 µg/ml
Outline: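 Exponential C. neoformans H99 resuspended in PBS at 1 × 10⁷ cells/mL. Cells cultured in DMEM with FBS and compound at 37 °C under 10% CO₂ for 24 h, with an untreated control. Stained with India ink and imaged by laser scanning confocal microscopy at 63×, 10 random fields. Whole-cell and cell-body diameters measured to derive capsule size.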

Cryptococcus neoformans [10] = test: Downregulation of CAP60 gene expression in Cryptococcus neoformans H99 at 2 ug/ml measured after 24 hrs by qRT-PCR analysis; type: functional; conditions: dose 2.0 µg/ml
Outline: (§3)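 Exponentially growing C. neoformans H99 inoculated into 50 mL YPD with compound and incubated 35 °C for 24 h. Cells ground in liquid nitrogen before total RNA isolation, then reverse transcription and real-time RT-qPCR. Means ± SD of three independent assays.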

Cryptococcus neoformans [11] = test: Downregulation of CAP59 gene expression in Cryptococcus neoformans H99 at 2 ug/ml measured after 24 hrs by qRT-PCR analysis; type: functional; conditions: dose 2.0 µg/ml
Outline: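 Exponential-phase C. neoformans H99 inoculated into 50 mL YPD with compound. Incubated 35 °C for 24 h, then cultures ground in liquid nitrogen for RNA isolation. Transcript levels of capsule-associated genes quantified by RT-qPCR. Three independent experiments, mean ± SD, t-test.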

Candida tropicalis [12] = test: Inhibition of CYP51 in Candida tropicalis 5008 assessed as unknown sterol level at 4 ug/ml by GC-MS analysis (reference value: 6.48%); parameters: scale not given: the % may be the effect or the level left; conditions: dose 4.0 µg/ml
Candida tropicalis [13] = test: Inhibition of CYP51 in Candida tropicalis 5008 assessed as eburicol level at 4 ug/ml by GC-MS analysis; parameters: scale not given: the % may be the effect or the level left; conditions: dose 4.0 µg/ml
Cryptococcus neoformans [14] = test: Inhibition of CYP51 in Cryptococcus neoformans H99 assessed as ergosterol level at 4 ug/ml by GC-MS analysis (reference value: 60.18%); parameters: scale not given: the % may be the effect or the level left; conditions: dose 4.0 µg/ml
Cryptococcus neoformans [15] = test: Inhibition of CYP51 in Cryptococcus neoformans H99 assessed as lanosterol level at 4 ug/ml by GC-MS analysis; parameters: scale not given: the % may be the effect or the level left; conditions: dose 4.0 µg/ml
Candida tropicalis [16] = test: Downregulation of ERG11 mRNA expression in Candida tropicalis 5008 at 4 ug/ml measured after 24 hrs by qRT-PCR analysis; type: functional; conditions: dose 4.0 µg/ml
Outline: (§4)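 Exponential-phase C. tropicalis 5008 inoculated into 10 mL YPD with compound at several concentrations, DMSO as blank control. Incubated 35 °C for 24 h. Total RNA isolated on columns and reverse-transcribed. Real-time RT-PCR with ACT1 as internal control. Mean of 3 independent assays ± SD.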

Candida tropicalis [17] = test: Downregulation of CDR1 mRNA expression in Candida tropicalis 5008 at 4 ug/ml measured after 24 hrs by qRT-PCR analysis; type: functional; conditions: dose 4.0 µg/ml
Outline: as §4

Candida tropicalis [18] = test: Downregulation of MDR1 mRNA expression in Candida tropicalis 5008 at 4 ug/ml measured after 24 hrs by qRT-PCR analysis; type: functional; conditions: dose 4.0 µg/ml
Outline: as §4

[19] = Inhibition of HDAC in Candida tropicalis 5008 using Boc-Lys(Ac)-AMC as substrate preincubated with protoplast for 12 hrs followed by incubation with substrate for 6 hrs by fluorimetric assay
Outline: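 Whole-cell assay on C. tropicalis 5008, 100 mg wet weight of exponential-phase cells. Cell wall removed with snailase to give protoplasts, which were dispersed in PBS. Protoplasts incubated with compound at 35 °C for 12 h. Boc-Lys(Ac)-AMC then added to a final 30 µM and incubated 37 °C for 6 h. Stop solution added, 37 °C for 2 h. Fluorescence read at Ex 360/Em 460 nm and converted to HDAC inhibition rate.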

Cryptococcus neoformans [20] = test: Downregulation of HOS2 mRNA expression in Cryptococcus neoformans H99 at 2 ug/ml measured after 24 hrs by qRT-PCR analysis; type: functional; conditions: dose 2.0 µg/ml
Outline: as §3

Cryptococcus neoformans [21] = test: Downregulation of CLR62 mRNA expression in Cryptococcus neoformans H99 at 2 ug/ml measured after 24 hrs by qRT-PCR analysis; type: functional; conditions: dose 2.0 µg/ml
Outline: as §3

Cryptococcus neoformans [22] = test: Downregulation of CLR61 mRNA expression in Cryptococcus neoformans H99 at 2 ug/ml measured after 24 hrs by qRT-PCR analysis; type: functional; conditions: dose 2.0 µg/ml
Outline: as §3

Candida tropicalis [23] = test: Antifungal activity against Candida tropicalis 5008 infected in ICR mouse model assessed as reduction in fungal burden in kidney at 20 mg/kg, po administered once a day for 5 days; type: functional; conditions: time 5 day
Outline: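 ICR mice given cyclophosphamide 100 mg/kg ip 24 h before infection, then infected iv with 1 × 10⁵ CFU C. tropicalis 5008 on day 0. Treatment started 24 h post infection: oral dosing once daily for 5 consecutive days, with saline and fluconazole control groups. Mice euthanized day 6. Kidney homogenates plated on SDA at 35 °C for 48 h and colonies counted for fungal burden. ANOVA between groups.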

Cryptococcus neoformans [24] = test: Antifungal activity against Cryptococcus neoformans H99 infected in ICR mouse model assessed as reduction in fungal burden in brain at 20 mg/kg, po administered once a day for 5 days; type: functional, organism-based; conditions: time 5.0 day
Outline: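 Immunosuppression by intraperitoneal cyclophosphamide 24 h before infection. Infected on day 0 by intravenous 2 × 10⁵ CFU C. neoformans H99. Oral treatment once daily for 5 consecutive days, starting 24 h post infection; saline group as blank. Brains taken on day 6 and homogenized, dilutions plated on SDA at 35 °C for 48 h. Colonies counted for burden; groups compared by ANOVA.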

Candida tropicalis [25] = test: Antifungal activity against fluconazole-resistant Candida tropicalis 5008 assessed as inhibition of cell proliferation at 32 ug/ml measured for 48 hrs by time growth curve assay; type: functional, organism-based; conditions: dose 32.0 µg/ml
Outline: as §1

## O=C(CCCCCCCOc1ccc(CN2CCN(CC(O)(Cn3cncn3)c3ccc(F)cc3F)CC2)cc1)NO (stereo not given)
Candida tropicalis [1]
  MIC80: 0.5 µg/mL (≈ 0.852 µM)
Cryptococcus neoformans [2]
  MIC80: 0.5 µg/mL (≈ 0.852 µM)
Candida albicans [3]
  MIC80: 1 µg/mL (≈ 1.7 µM)
Candida albicans [4]
  MIC80: 8 µg/mL (≈ 13.6 µM)
Candida albicans [5]
  MIC80: 16 µg/mL (≈ 27.3 µM)
Candida tropicalis [6]
  Activity: Active
Candida tropicalis [7]
  inhibition at 64 µg/mL: 100%
Cryptococcus neoformans [8]
  inhibition at 64 µg/mL: 70%
Cryptococcus neoformans [9]
  inhibition: Active
Cryptococcus neoformans [10]
  inhibition: Active
Cryptococcus neoformans [11]
  inhibition: inactive
Candida tropicalis [12]
  Activity: 1.31%
Candida tropicalis [13]
  Activity: 69.3%
Cryptococcus neoformans [14]
  Activity: 19.1%
Cryptococcus neoformans [15]
  Activity: 9.59%
Candida tropicalis [16]
  inhibition: Active
Candida tropicalis [17]
  inhibition: Active
Candida tropicalis [18]
  inhibition: Active
[19]
  IC50: 2380 nM
Cryptococcus neoformans [20]
  inhibition: Active
Cryptococcus neoformans [21]
  inhibition: Active
Cryptococcus neoformans [22]
  inhibition: Active
Candida tropicalis [23]
  log(activity): 0.7
Cryptococcus neoformans [24]
  Activity: Active
Candida tropicalis [25]
  Activity: Active
